Test results published in ChEMBL document CHEMBL2163234, “Design and characterization of optimized adenosine A₂A/A₁ receptor antagonists for the treatment of Parkinson's disease” (J Med Chem, 2012).
Each block holds one compound with its values, some of them ahead of it. Calls of active or inactive are those of the source. The rule behind the calls is not given here.

Columns and labels:
Adenosine receptor A1 = target: T1, Adenosine receptor A1 (Homo sapiens, UniProt P30542); test: Antagonist activity at human Adenosine receptor A1 assessed as inhibition of cAMP production; assay type: functional
T1 sequence (P30542 whole entry): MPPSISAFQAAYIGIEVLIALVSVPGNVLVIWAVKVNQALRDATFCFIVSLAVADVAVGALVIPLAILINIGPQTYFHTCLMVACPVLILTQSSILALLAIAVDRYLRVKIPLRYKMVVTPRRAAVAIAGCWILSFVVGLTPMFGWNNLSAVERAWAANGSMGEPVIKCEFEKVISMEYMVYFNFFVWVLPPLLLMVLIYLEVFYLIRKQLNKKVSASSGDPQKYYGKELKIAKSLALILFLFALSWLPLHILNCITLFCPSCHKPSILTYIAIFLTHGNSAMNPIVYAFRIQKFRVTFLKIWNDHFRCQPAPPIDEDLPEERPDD

Mus musculus [1] = test: Reversal of haloperidol-induced catalepsy in BALB/c mouse at 10 mg/kg, po measured 1 hr post dose; assay type: functional
How it was run: (§1)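 Fasted male Balb/c mice receive haloperidol 1 mg/kg sc in 0.3% tartaric acid/saline, then drug po in 0.5% methylcellulose 30 min later (0.1–10.0 mg/kg, or 10 mg/kg as % reversal). At 1 h post-dose, forepaws are placed on a bar 3.5 cm high and time in cataleptic position is recorded (max 60 s). Blinded; n = 8–12; mean ± SEM; Dunnett test.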

Adenosine receptor A2a = Adenosine receptor A2a (Homo sapiens, UniProt P29274); test: Antagonist activity at human Adenosine receptor A2a assessed as inhibition of cAMP production; assay type: functional
Chain of Adenosine receptor A2a (P29274 whole entry): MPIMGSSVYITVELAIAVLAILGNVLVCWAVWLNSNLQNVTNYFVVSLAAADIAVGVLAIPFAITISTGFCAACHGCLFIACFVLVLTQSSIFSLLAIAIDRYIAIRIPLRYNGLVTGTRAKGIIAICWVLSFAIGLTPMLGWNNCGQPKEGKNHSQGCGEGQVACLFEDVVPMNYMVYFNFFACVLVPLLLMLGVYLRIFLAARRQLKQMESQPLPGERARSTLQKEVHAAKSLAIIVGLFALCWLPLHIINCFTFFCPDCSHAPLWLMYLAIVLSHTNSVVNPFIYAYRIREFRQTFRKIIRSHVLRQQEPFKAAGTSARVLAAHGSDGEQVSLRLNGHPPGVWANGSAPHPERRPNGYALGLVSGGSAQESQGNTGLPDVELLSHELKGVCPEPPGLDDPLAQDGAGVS

Rattus norvegicus [2] = test: Reversal of haloperidol-induced catalepsy in Sprague-Dawley rat assessed as time duration of anticataleptic activity at 1 mg/kg, po dosed 60 mins before haloperidol challenge and measured post dose
[3] = Volume of distribution at steady state in Sprague-Dawley rat at 2 mg/kg, iv administered as single dose; assay type: ADME, organism-based; design: dose 2 mg/kg, route intravenous; conditions: in vivo, read-out: Vdss
How it was run: (§2)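 Fasted animals (male Sprague-Dawley rats, male Balb/c mice, male and female cynomolgus monkeys) received a single iv dose or oral 10 mg/kg in 0.5% methylcellulose. Blood came from 3–4 animals per time point by orbital sinus (rats) or cardiac puncture (mice), or serially by venipuncture (monkeys). Plasma was acetonitrile-precipitated and analysed by LC-MS/MS (LOQ 0.7–2 ng/mL), with noncompartmental analysis.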

Mus musculus [4] = test: Antiparkinsonian activity in CF-1 mouse assessed as reversal of reserpine-induced akinesia administered orally 18 hrs before reserpine challenge and measured 60 mins post dose by spontaneous locomotor activity assay; conditions: CF-1, po, read-out: MED
[5] = Clearance in cynomolgus monkey at 2 mg/kg, iv and 10 mg/kg, po administered as single dose; assay type: ADME, organism-based, Macaca fascicularis; conditions: in vivo; how it was run: as §2
[6] = Oral bioavailability in Sprague-Dawley rat at 10 mg/kg administered as single dose; assay type: ADME, organism-based; conditions: in vivo; how it was run: as §2
[7] = Cmax in Sprague-Dawley rat plasma at 10 mg/kg, po administered as single dose; assay type: ADME, organism-based; design: dose 10 mg/kg, route oral; how it was run: as §2
[8] = Cmax in cynomolgus monkey plasma at 10 mg/kg, po administered as single dose; assay type: ADME, organism-based, Macaca fascicularis; design: dose 10 mg/kg, route oral; how it was run: as §2
[9] = Cmax in Sprague-Dawley rat brain at 2 mg/kg, iv and 10 mg/kg, po administered as single dose; assay type: ADME, organism-based
How it was run: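 Tissue distribution: fasted male Sprague-Dawley rats get 10 mg/kg po in 0.5% methylcellulose. Four rats per time point are euthanized, and brain is weighed, homogenized in methanol, evaporated and reconstituted. Blood and plasma are acetonitrile-treated. Drug levels are measured by LC-MS/MS.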

[10] = Oral bioavailability in cynomolgus monkey at 10 mg/kg administered as single dose; assay type: ADME, organism-based, Macaca fascicularis; conditions: in vivo; how it was run: as §2
Rattus norvegicus [11] = test: Antiparkinsonian activity in Wistar rat assessed as reversal of reserpine-induced akinesia administered orally 18 hrs before reserpine challenge and measured 60 mins post dose by spontaneous locomotor activity assay; conditions: for minimal effective dose: po, read-out: MED
Rattus norvegicus [12] = test: Antiparkinsonian activity in Sprague-Dawley rat 6-OHDA lesion model assessed as potentiation of 10 mg/kg, po L-DOPA-induced increase in number of contralateral rotations dosed orally 6 weeks post OHDA-challenge; assay type: functional; conditions: 1008 h, read-out: MED
How it was run: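 Rats lesioned unilaterally in the medial forebrain bundle with 6-OHDA 12 μg were selected by apomorphine rotation (≥125 turns/h). Each rat serves as its own control, with randomized session days. Drug 0.1–10.0 mg/kg po (20% HPβCD) is given and followed 60 min later by L-DOPA 10 mg/kg po plus carbidopa, with rotations recorded over 120 min. Total contralateral turns reported; n = 16; Tukey test.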

[13] = Clearance in BALB/c mouse at 2 mg/kg, iv and 10 mg/kg, po administered as single dose; assay type: ADME, organism-based; conditions: in vivo; how it was run: as §2
[14] = Clearance in Sprague-Dawley rat at 2 mg/kg, iv and 10 mg/kg, po administered as single dose; assay type: ADME, organism-based; conditions: in vivo; how it was run: as §2
[15] = Terminal half life in Sprague-Dawley rat at 10 mg/kg, po administered as single dose; assay type: ADME, organism-based; design: dose 10 mg/kg, route oral; conditions: in vivo, read-out: beta t1/2 (converted); how it was run: as §2
[16] = Cmax in BALB/c mouse plasma at 10 mg/kg, po administered as single dose; assay type: ADME, organism-based; design: dose 10 mg/kg, route oral; how it was run: as §2
Mus musculus [17] = test: Reversal of haloperidol-induced catalepsy in po dosed BALB/c mouse measured 1 hr post dose; assay type: functional; conditions: for minimal effective dose: read-out: MED; how it was run: as §1
[18] = Terminal half life in cynomolgus monkey at 10 mg/kg, po administered as single dose; assay type: ADME, organism-based, Macaca fascicularis; design: dose 10 mg/kg, route oral; conditions: in vivo, read-out: beta t1/2 (converted); how it was run: as §2
[19] = Half life in BALB/c mouse at 10 mg/kg, po administered as single dose; assay type: ADME, organism-based; design: dose 10 mg/kg, route oral; conditions: in vivo; how it was run: as §2
[20] = Oral bioavailability in BALB/c mouse at 10 mg/kg administered as single dose; assay type: ADME, organism-based; conditions: in vivo; how it was run: as §2
Rattus norvegicus [21] = test: Antiparkinsonian activity in Sprague-Dawley rat 6-OHDA lesion model assessed as increase in number of contralateral rotations dosed orally 6 weeks post OHDA-challenge; assay type: functional, organism-based
How it was run: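 Rats receive 6-OHDA 12 μg unilaterally into the medial forebrain bundle. Inclusion required ≥125 contralateral rotations in 1 h after apomorphine 0.05 mg/kg sc. Design is within-subject, with drug 0.1–10.0 mg/kg po in 20% HPβCD after 30 min acclimation. Contralateral 360° turns are counted by a tethered optical sensor for 60 min. Mean ± SEM, n = 16, Tukey test.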

Mus musculus [22] = test: Reversal of haloperidol-induced catalepsy in BALB/c mouse assessed as time duration of anticataleptic activity mouse at 10 mg/kg, po; assay type: functional
How it was run: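 Duration study: fasted male Balb/c mice are dosed with haloperidol 1 mg/kg sc, then drug 10 mg/kg po in 0.5% methylcellulose. Bar-test catalepsy time (max 60 s) is measured repeatedly at 30 min and at 1, 2 and 4 h after dosing. n = 8 per group; mean ± SEM; Dunnett test.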

[23] = Volume of distribution at steady state in BALB/c mouse at 2 mg/kg, iv administered as single dose; assay type: ADME, organism-based; design: dose 2 mg/kg, route intravenous; conditions: in vivo, read-out: Vdss; how it was run: as §2
[24] = Volume of distribution at steady state in cynomolgus monkey at 2 mg/kg, iv administered as single dose; assay type: ADME, organism-based, Macaca fascicularis; design: dose 2 mg/kg, route intravenous; conditions: in vivo, read-out: Vdss; how it was run: as §2
Rattus norvegicus [25] = test: Reversal of haloperidol-induced catalepsy in po dosed Sprague-Dawley rat dosed 60 mins before haloperidol challenge and measured 1 hr post dose; assay type: functional; conditions: for minimal effective dose: read-out: MED
[26] = Clearance in cynomolgus monkey at 1 mg/kg, iv and 10 mg/kg, po administered as single dose; assay type: ADME, organism-based, Macaca fascicularis; conditions: in vivo; how it was run: as §2
Rattus norvegicus [27] = test: Reversal of haloperidol-induced catalepsy in Sprague-Dawley rat at 10 mg/kg, po dosed 60 mins before haloperidol challenge and measured 1 to 4 hrs post dose; assay type: functional, organism-based; design: dose 10 mg/kg
[28] = Volume of distribution at steady state in cynomolgus monkey at 1 mg/kg, iv administered as single dose; assay type: ADME, organism-based, Macaca fascicularis; design: dose 1 mg/kg, route intravenous; conditions: in vivo, read-out: Vdss; how it was run: as §2

Compound: Nc1nc(-c2ccccc2)c2c(n1)-c1cc(Cc3cncc(F)c3)ccc1C2=O
- Ki (Adenosine receptor A1): 6 nM
- Activity (Mus musculus [1]): 100%
- Ki (Adenosine receptor A2a): 1.3 nM

Compound: Nc1nc(-c2ccccc2)c2c(n1)-c1cc(OCCN3CCOCC3)ccc1C2=O
- Time (Rattus norvegicus [2]): 4 h
- Vd [3]: 1 L/kg
- minimal effective dose (Mus musculus [4]): 1 mg/kg
- clearance [5]: 7 mL/min/kg
- bioavailability [6]: 18%
- Cmax [7]: 1650 nM
- Cmax [8]: 2770 nM
- Cmax [9]: 4160 nM
- bioavailability [10]: 55%
- Activity (Rattus norvegicus [11]): Dose-dependent effect
- minimal effective dose (Rattus norvegicus [11]): 1 mg/kg
- minimal effective dose (Rattus norvegicus [12]): 1 mg/kg
- clearance [13]: 97 mL/min/kg
- clearance [14]: 19 mL/min/kg
- half-life [15]: 72 min
- Cmax [16]: 1080 nM
- ED50 (Mus musculus [17]): < 0.1 mg/kg
- minimal effective dose (Mus musculus [17]): 0.1 mg/kg
- half-life [18]: 330 min
- half-life [19]: 66 min
- bioavailability [20]: 61%
- Activity (Rattus norvegicus [21]): Dose-dependent effect
- Time (Mus musculus [22]): 4 h
- Vd [23]: 5 L/kg
- Vd [24]: 2 L/kg
- Activity (Rattus norvegicus [25]): Dose-dependent effect
- ED50 (Rattus norvegicus [25]): 0.3 mg/kg
- minimal effective dose (Rattus norvegicus [25]): 1 mg/kg

Compound: Nc1nc(-c2ccccc2)c2c(n1)-c1cc(CN3C4CCC3CC4)ccc1C2=O
- Ki (Adenosine receptor A1): 223 nM
- ED50 (Mus musculus [17]): 1 mg/kg
- Ki (Adenosine receptor A2a): 3.1 nM

Compound: CC1CC[C@@H](C)N1Cc1ccc2c(c1)-c1nc(N)nc(-c3ccccc3)c1C2=O (mixture of isomers)
- Ki (Adenosine receptor A1): 37.3 nM
- ED50 (Mus musculus [17]): 3.2 mg/kg
- Ki (Adenosine receptor A2a): 13.1 nM

Compound: N#Cc1cncc(Cc2ccc3c(c2)-c2nc(N)nc(-c4ccccc4)c2C3=O)c1
- Ki (Adenosine receptor A1): 5.2 nM
- Activity (Mus musculus [1]): 100%
- Ki (Adenosine receptor A2a): 1.4 nM
- Time (Mus musculus [22]): 2 h

Compound: Nc1nc(-c2ccccc2)c2c(n1)-c1cc(CN3CCCC3)ccc1C2=O
- Vd [3]: 7 L/kg
- clearance [26]: 56 mL/min/kg
- Activity (Rattus norvegicus [27]): Active
- clearance [13]: 440 mL/min/kg
- clearance [14]: 85 mL/min/kg
- ED50 (Mus musculus [17]): 0.2 mg/kg
- Vd [28]: 7 L/kg
- Vd [23]: 13 L/kg

Compound: CN1CCN(C(=O)c2ccc3c(c2)-c2nc(N)nc(-c4ccccc4)c2C3=O)CC1
- Vd [3]: 6 L/kg
- minimal effective dose (Mus musculus [4]): 1 mg/kg
- clearance [5]: 15 mL/min/kg
- bioavailability [6]: 45%
- Cmax [7]: 968 nM
- Cmax [8]: 1460 nM
- Cmax [9]: 459 nM
- bioavailability [10]: 47%
- Activity (Rattus norvegicus [11]): Dose-dependent effect
- minimal effective dose (Rattus norvegicus [11]): 1 mg/kg
- minimal effective dose (Rattus norvegicus [12]): 1 mg/kg
- clearance [13]: 37 mL/min/kg
- clearance [14]: 52 mL/min/kg
- half-life [15]: 216 min
- Cmax [16]: 1700 nM
- ED50 (Mus musculus [17]): 0.4 mg/kg
- minimal effective dose (Mus musculus [17]): 1 mg/kg
- half-life [18]: 258 min
- half-life [19]: 228 min
- bioavailability [20]: 41%
- Activity (Rattus norvegicus [21]): Dose-dependent effect
- Time (Mus musculus [22]): 4 h
- Vd [23]: 11 L/kg
- Vd [24]: 4 L/kg
- Activity (Rattus norvegicus [25]): Dose-dependent effect
- ED50 (Rattus norvegicus [25]): 0.6 mg/kg
- minimal effective dose (Rattus norvegicus [25]): 1 mg/kg

Compound: Nc1nc(-c2ccccc2)c2c(n1)-c1cc(Cc3cnccc3Cl)ccc1C2=O
- Ki (Adenosine receptor A1): 0.5 nM
- Activity (Mus musculus [1]): 100%
- Ki (Adenosine receptor A2a): 0.1 nM

More lines, main results first:

- Ki (Adenosine receptor A1): 29.3 nM
- Ki (Adenosine receptor A2a): 1.6 nM
Compound: Nc1nc(-c2ccccc2)c2c(n1)-c1cc(C(F)(F)c3cccnc3)ccc1C2=O
- Activity (Mus musculus [1]): <50%

- Ki (Adenosine receptor A1): 2.5 nM
- Ki (Adenosine receptor A2a): 0.7 nM
Compound: Nc1nc(-c2ccccc2)c2c(n1)-c1cc(Cc3ccncc3F)ccc1C2=O
- Activity (Mus musculus [1]): 100%

- Ki (Adenosine receptor A1): 2.4 nM
- Ki (Adenosine receptor A2a): 0.3 nM
Compound: Nc1nc(-c2ccccc2)c2c(n1)-c1cc(Cc3cccnc3)ccc1C2=O
- ED50 (Mus musculus [17]): < 1 mg/kg
- Time (Mus musculus [22]): 4 h

- Ki (Adenosine receptor A1): 1.8 nM
- Ki (Adenosine receptor A2a): 0.5 nM
Compound: Nc1nc(-c2ccccc2)c2c(n1)-c1cc(C(=O)c3cccnc3)ccc1C2=O
- Activity (Mus musculus [1]): <50%
